Screening data as filed in PubChem.
HCV NS3 hel inh: HCV NS3 helicase inhibition | 290,000 compounds, 0.56% hits | NS3 helicase DNA unwinding, Cy5 molecular beacon fluorescence | inhibition, % at 10.9 µM;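 active means inhibition above the mean of all tested compounds plus 3 SD, set per campaign, cut at about 35% in these data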;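 further: 0% = DMSO wells and 100% = thioflavine S control wells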
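assay system = NS3 helicase fragment of HCV | buffer or medium = MOPS pH 6.5, MgCl2, DTT, Tween20, BSA | timing = 60 min unwinding reaction at 25 °C after ATP addition | signal = Cy5 beacon fluorescence read at start and 1 h | read-out basis = % inhibition of unwinding | control set = low DMSO, high thioflavine S at 110 µM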
XBP1 UPR activ: adaptive UPR (XBP1) activation. CHO-XBP1 luciferase reporter, IRE1-XBP1 UPR activation, luminescence; percent of tunicamycin response, DMSO as zero. activation, % at 20 µM. 330,000 compounds, 0.33% hits;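 active means versus positive control, 20 µM dose yields 30% or more activation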;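 further: 100% = tunicamycin at 10 µg/mL and 0% = DMSO only wells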
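Assay system: IRE1-XBP1 luciferase reporter CHO line. Input: 1000 cells/well. Buffer or medium: F12 with 10% serum. Doses: 20 µM, 1% DMSO. Times: overnight seeding at 37 °C, 6 h compound treatment at 37 °C. Technique: Steady-Glo luciferase glow luminescence, 10 min after reagent addition.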
p97 inhibitor: inhibitors of human p97 ATPase; P55072; recombinant p97 ATPase, Kinase-Glo ATP luminescence, 3 h; inhibition, % at 8 µM; 220,000 compounds, 0.42% hits; in the data active means inhibition above about 15%;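 further: 0% = DMSO vehicle and 100% = wells lacking enzyme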
Target sequence (P55072 whole entry, looked up): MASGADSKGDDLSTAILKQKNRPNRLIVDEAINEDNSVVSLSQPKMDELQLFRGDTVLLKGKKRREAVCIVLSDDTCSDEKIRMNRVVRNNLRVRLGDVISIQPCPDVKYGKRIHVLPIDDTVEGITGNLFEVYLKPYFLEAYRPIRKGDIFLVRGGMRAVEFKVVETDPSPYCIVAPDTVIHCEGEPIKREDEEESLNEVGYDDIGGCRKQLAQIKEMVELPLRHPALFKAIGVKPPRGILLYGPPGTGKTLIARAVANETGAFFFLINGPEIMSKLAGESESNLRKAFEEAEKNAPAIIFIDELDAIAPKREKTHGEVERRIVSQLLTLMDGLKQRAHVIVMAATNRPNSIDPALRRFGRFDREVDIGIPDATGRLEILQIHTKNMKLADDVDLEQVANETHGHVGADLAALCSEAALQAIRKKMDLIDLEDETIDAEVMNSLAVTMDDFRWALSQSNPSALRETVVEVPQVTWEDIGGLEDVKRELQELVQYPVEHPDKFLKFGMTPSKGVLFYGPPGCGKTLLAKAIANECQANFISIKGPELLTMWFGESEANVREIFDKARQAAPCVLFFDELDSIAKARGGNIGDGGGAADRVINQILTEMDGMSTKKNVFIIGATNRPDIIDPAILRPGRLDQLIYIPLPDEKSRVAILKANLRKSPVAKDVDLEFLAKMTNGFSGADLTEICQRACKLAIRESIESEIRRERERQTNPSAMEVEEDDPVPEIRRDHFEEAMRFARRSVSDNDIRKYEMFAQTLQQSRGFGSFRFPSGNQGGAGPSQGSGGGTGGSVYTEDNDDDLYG
M18AAP inhibitor: blocks P. falciparum M18 aspartyl aminopeptidase; recombinant PfM18AAP, H-Glu-NHMec fluorogenic cleavage; inhibition, % at 7.35 µM; 290,000 compounds, 1.2% hits; AID 1822;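 active means inhibition above the campaign mean inhibition over all tested compounds plus 3 SD, cut at about 28% in these data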;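 further: 0% = plate median of test compound wells and 100% = 2 mM ZnCl2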
CHOP inh: blocks CHOP induction under ER stress. CHO-K1 CHOP-promoter luciferase, tunicamycin-induced, 15-18 h. inhibition, % at 10 µM. 220,000 compounds, 3.8% hits;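 active means compounds that reduced the stress-induced luciferase reporter signal by more than about 70% of percent inhibition, limit read from the data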;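 further: 0% = tunicamycin plus vehicle and 100% = wells without tunicamycin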
UPR CHOP act: apoptotic UPR (CHOP) activation. CHO-CHOP luciferase reporter, luminescence; percent of tunicamycin response over DMSO baseline. activation, % at 10 µM. 330,000 compounds, 0.34% hits. AID 449763;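 active means at 10 µM dose, activation of 40% or more, normalized to positive control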;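 further: 100% = tunicamycin at 10 µg/mL and 0% = DMSO alone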
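System: CHO-CHOP luciferase reporter cell line; amount: 500 cells/well; buffer or medium: F12 medium containing 10% fetal bovine serum; incubation: 6 h compound exposure at 37 °C after overnight seeding; measured by: luciferase luminescence after 10 min with Steady-Glo reagent; evaluation: % reporter activation, DMSO baseline versus tunicamycin full activation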
CHOP inh conf: confirmation of CHOP induction inhibitors; CHO-CHOP promoter luciferase reporter, tunicamycin-induced, luminescence; 2,100 compounds, 45% hits; shares compounds with CHOP inh; inhibition, % at 10 µM; AID 504437;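 active means mean of three repeat readings of reporter signal inhibition above a set limit, cut at about 70% in these data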;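 further: 0% = tunicamycin plus vehicle and 100% = wells lacking tunicamycin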
* marks the source's active call; other numbers are inactive results; . = no result given. Rows were chosen to be rich in hits. Some 4.5% of all compounds tested hit in one or more screens of this group.

SMILES | HCV NS3 hel inh | XBP1 UPR activ | p97 inhibitor | M18AAP inhibitor | CHOP inh | UPR CHOP act | CHOP inh conf
O=C(N/N=C/c1ccc(Br)s1)Nc1ccccc1 | -9 | -2 | 1 | 0 | 97* | 4 | 59
Cc1[nH]n(-c2ccccc2)c(=O)c1/C=C1/C=c2ccccc2=N1 | 1 | . | 1 | 0 | 103* | . | 78*
Cc1cccc(CNc2ccc(C(CC(N)=O)NC(=O)Cc3cccc4ccccc34)cc2[N+](=O)[O-])c1 (centres undefined) | . | -1 | . | . | 105* | 1 | 17
COc1ccc(NC(=O)CSc2nnc(Cc3cccs3)n2C)cc1 | . | 2 | . | . | . | 1 | .
O=C(NNc1ccccc1[N+](=O)[O-])Nc1ccc(Cl)c(Cl)c1 | 10 | -1 | 5 | 28 | 101* | 2 | 71*
C[C@H](NC(=O)c1[nH]cnc1C(=O)Nc1ccc(Cl)cc1)C(=O)OC(C)(C)C | . | -2 | . | . | 105* | 1 | 91*
CCOC(=O)c1cnc(-n2nc(C)cc2C)nc1Nc1ccc(O)cc1 | -5 | -4 | -2 | -1 | 104* | -6 | 110*
Cc1ccc(-n2c(=S)[nH]c3[nH]ncc3c2=O)cc1 | 6 | -1 | 4 | 21 | 23 | 1 | .
CCN(CC)c1ccc([N+](=O)[O-])cc1/C=N/NC(=O)CC#N | 13 | 2 | 6 | 24 | 11 | 9 | .
CC(OC(=O)c1ccc2ncsc2c1)C(=O)N(C)C1CCCCC1 (centres undefined) | . | -3 | . | . | . | -2 | .
Nc1c(C(=O)Nc2ccccc2F)sc2nc(-c3cccnc3)ccc12 | 11 | 4 | 7 | 18 | 97* | 4 | 77*
CC1(c2ccc(Cl)cc2)NC(=O)N(CC(=O)Nc2ccc(N3CCCCC3)cc2)C1=O (centres undefined) | . | 8 | . | . | . | 1 | .
COc1ccc(NC(=O)COC(=O)CCCOc2ccc(Cl)cc2Cl)cc1Cl | -13 | 0 | -4 | 0 | 14 | -4 | .
Cc1sc(NC(=O)c2ccccc2)c(C(c2ccc(Cl)cc2)N2CCN(CCO)CC2)c1C (centres undefined) | -79 | 2 | 5 | -3 | 104* | 0 | 2
CCOC(=O)c1nn(-c2ccc(Cl)cc2C)ccc1=O | 7 | -2 | . | 3 | . | 3 | .
CCc1ccc(OCCNC(=O)c2ccccc2SCc2ccccc2)cc1 | -9 | 1 | 0 | -8 | 99* | -2 | 91*
CCOC(=O)c1ccc(-c2c(-c3ccccc3OC)oc3ccccc23)cc1F | . | -1 | . | . | . | 3 | .
CSCCC(NC(=O)c1ccccc1)C(=O)N1CC(C)OC(C)C1 (centres undefined) | . | -3 | . | . | . | 2 | .
Cc1cc(NC(=O)C2CCCCC2)n(-c2nc3ccccc3[nH]2)n1 | -1 | 5 | -1 | 3 | 102* | 1 | 40
COc1ccc(CNCc2ccco2)cc1OCc1ccccc1 | -6 | -4 | 3 | 2 | 18 | 3 | .
Cc1ccc(OC(C)C(=O)N2CC(=O)Nc3ccccc32)cc1 (centres undefined) | 1 | -4 | . | -15 | . | -1 | .
CC(=O)CCC(=O)N1CCCC(N2CCN(c3cccc(Cl)c3)CC2)C1 (centres undefined) | 2 | -1 | . | 4 | . | 1 | .
Clc1ccc(Sc2oc(/C=N/n3cnnc3)cc2Br)cc1 | -2 | -2 | -4 | 10 | 69 | -1 | .
Cc1cc(C)c(NC(=O)CSc2nc3ccc(NC(=O)CSc4nnnn4-c4ccccc4)cc3s2)c(C)c1 | -3 | 5 | 3 | -7 | 98* | 2 | 38
O=C(NCCN1CCCC1)c1ccc2c(c1)N(Cc1ccccc1)C(=O)c1ccccc1S2(=O)=O | -18 | 0 | . | 1 | . | 2 | .
SMILES | HCV NS3 hel inh | XBP1 UPR activ | p97 inhibitor | M18AAP inhibitor | CHOP inh | UPR CHOP act | CHOP inh conf
O=C(O)/C(=C\c1ccc(Cl)c([N+](=O)[O-])c1)c1ccc(S(=O)(=O)N2CCCCC2)s1 | 16 | -1 | -3 | 0 | -15 | -2 | .
O=C(COC(=O)c1ccc(Br)c(S(=O)(=O)N2CCOCC2)c1)NCCc1ccccc1 | . | 2 | . | . | . | 0 | .
N=c1c2c(ncn1CCCO)Oc1c(ccc3ccccc13)C2c1ccccc1 (centres undefined) | -16 | 6 | -3 | 4 | -4 | 3 | .
CCOc1cc(/C=C\[N+](=O)[O-])ccc1OCC(=O)Nc1ccccc1C | 4 | -6 | 1 | 1 | 108* | -11 | 136*
COc1ccc2[nH]c3c(c2c1)CCN1C(=O)C(CC(=O)NCc2cccc(C(F)(F)F)c2)C[C@H](C(=O)N2CCCCC2)[C@@]31CCc1ccccc1 (some centres undefined) | . | 3 | . | . | . | 12 | .
COc1cccc(NC(=O)CSc2nnc(-c3cc(C)n(-c4ccccc4)c3C)o2)c1 | -6 | -4 | -2 | 2 | 98* | -8 | 85*
CCOc1ccc(C(=O)C(CCC(CN(C)C)C(=O)c2ccc(OCC)cc2)CN(C)C)cc1 (centres undefined) | -65 | . | 0 | -6 | 106* | . | 76*
Nc1nnnn1/N=C/c1cccc(OCc2ccccc2Cl)c1 | 2 | 0 | -4 | 9 | 104* | 5 | 51
CN(C)C(=O)c1ccc(Nc2ncnc3sc4c(c23)CCCCC4)cc1 | 10 | 2 | . | 0 | . | 1 | .
O=C(Cn1ccc(NC(=O)OCc2ccccc2)nc1=O)NCc1ccc2[nH]ccc2c1 | . | -2 | . | . | . | 0 | .
O=C(CCn1c(=S)oc2ccccc21)Nc1ccccc1Br | -2 | 0 | . | -7 | . | 0 | .
Cc1ccc(CNCC(O)(c2ccccc2)c2ccc(Cl)cc2)cc1 (centres undefined) | -50 | . | -4 | -7 | 99* | . | 135*
COc1ccc2c3c(cccc13)C(=O)N(O)C2=O | 5 | . | 5 | 3 | 102* | . | 108*
Cc1cc2c(cc1C)CSC(c1c(O)ccc3ccccc13)SC2 | -4 | 13 | 5 | -7 | 112* | -1 | 116*
C=CC[C@H](CC(=O)NCCO)C(=O)N[C@@H](COC(=O)[C@H](CC=C)CC(=O)OC(C)(C)C)Cc1c[nH]c2ccccc12 | . | -1 | . | . | . | -1 | .
Cc1cc(NC(=O)/C=C/c2ccc(F)cc2)n(-c2nc3ccccc3[nH]2)n1 | 11 | 9 | 6 | 10 | -6 | 7 | .
O=C(Nc1cccc(Cl)c1Cl)c1cc(S(=O)(=O)NCCc2ccccc2)ccc1F | -12 | -2 | -2 | 2 | 97* | 0 | 88*
NC(=O)CC(NC(=O)Cc1ccc(Br)cc1)c1ccc(N2CCN(c3ccccc3)CC2)c([N+](=O)[O-])c1 (centres undefined) | . | -1 | . | . | 103* | 0 | 32
COC(=O)C1(CC2CC(c3ccncc3)=NO2)CCN(C(=O)OC(C)(C)C)CC1 (centres undefined) | . | -1 | . | . | . | -2 | .
